In publication PMC5470083 (Molecular imaging, 2016):
Where two headings read alike, the source gives them in different places. Marks after values point to notes of the source that are not given here. Each block holds one compound with its values, some of them ahead of it.

What was measured:
[1] = Biodistribution in normal NMRI mice; type: in vivo, mouse; settings: for %ID/g Blood / %ID/g Bone / %ID/g Brain / %ID/g Cerebellum / %ID/g Cerebrum / %ID/g Heart / %ID/g Kidneys / %ID/g Liver / %ID/g Lungs / %ID/g Muscle / %ID/g Pancreas / %ID/g Spleen: iv; for 2/60 min activity ratio Blood (clearance from blood) / 2/60 min activity ratio Brain: 2 min to 60 min activity ratio
Outline: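 Healthy male NMRI mice (30-40 g) under 2.5% isoflurane in O2 received about 0.9 MBq of 18F-labelled tracer by tail vein. They were decapitated at 2, 10, 30 and 60 min PI (n = 4/time point). Blood and organs were weighed and γ-counted. Blood, bone and muscle were taken as 7%, 12% and 40% of body mass. Blood clearance was calculated as the 2 min to 60 min activity ratio.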

PHF tau = PHF tau (Homo sapiens, UniProt P10636); type: binding
amyloid plaques = amyloid plaques (Homo sapiens, UniProt P05067); type: binding
Aβ = Aβ (Homo sapiens, UniProt P05067); assay: In vitro autoradiography binding inhibition of [11C]PiB on human AD brain slices; settings: for % Block ± SD of tracer binding: 1 µmol/L compound, human AD slices, n = 3
[2] = Plasma radiometabolite analysis; type: in vivo, mouse; settings: normal mice
Outline: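 NMRI mice under isoflurane (2.5% in O2) received about 3.7 MBq of 18F-labelled tracer via a lateral tail vein. They were decapitated at 2, 10, 30 or 60 min PI (n = 3/time point). EDTA blood was kept on ice and spun at 2330 ×g for 10 min. Plasma (0.5 mL) was spiked with 10 µg authentic unlabelled compound and run on C18 HPLC. Fractions were γ-counted for % intact tracer, reported as mean ± SD.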

[3] = Perfused brain radiometabolite analysis; type: in vivo, mouse; settings: normal mice
tau (NFTs) [4] = target: T1, tau (NFTs) (Homo sapiens, UniProt P10636); type: binding; settings: 1 µmol/L compound; tracer 7 nmol/L [18F]T808; human AD slices; n = 3
Target sequence in this assay (P10636 623-708 limits assumed): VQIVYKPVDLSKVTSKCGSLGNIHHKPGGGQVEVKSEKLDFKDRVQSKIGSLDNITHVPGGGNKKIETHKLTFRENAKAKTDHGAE

NFTs = settings: autoradiography on human AD brain tissue sections; ref [8],[11]; cited from earlier work
tau (NFTs) [5] = target: T1, tau (NFTs); type: binding; settings: for % Block ± SD of tracer binding: 1 µmol/L compound, tracer 28 nmol/L [18F]T807, human AD slices, n = 3; for inhibition at 1 µM: read-out: % Block ± SD of tracer binding
Target sequence in this assay (P10636 623-695 limits assumed): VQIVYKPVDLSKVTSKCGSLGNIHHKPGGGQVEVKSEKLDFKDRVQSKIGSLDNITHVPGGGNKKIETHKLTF

[6] = read-out: % Block ± SD of tracer binding
[7] = read-out: Inhibition of [11C]PiB binding, summary statements

Aβ, sequence (P05067 672-711 limits assumed): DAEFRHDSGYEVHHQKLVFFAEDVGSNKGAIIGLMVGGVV
amyloid plaques, sequence (P05067 672-711 limits assumed): as above
PHF tau, sequence (P10636 623-695 limits assumed): as the sequence (P10636 623-695 limits assumed) above

%ID/g Blood ([1]; 2 min PI): 1.5 ± 0.2 %ID/g
2/60 min activity ratio Blood (clearance from blood) [1]: 2.5
%ID/g Blood ([1]; 10 min PI): 0.7 ± 0.0 %ID/g
%ID/g Blood ([1]; 30 min PI): 0.7 ± 0.1 %ID/g
%ID/g Blood ([1]; 60 min PI): 0.6 ± 0.1 %ID/g
%ID/g Bone ([1]; 2 min PI): 0.1 ± 0.1 %ID/g
%ID/g Bone ([1]; 10 min PI): 1.4 ± 0.2 %ID/g
%ID/g Bone ([1]; 60 min PI): 0.1 ± 0.0 %ID/g
%ID/g Brain ([1]; 2 min PI): 7.5 ± 1.1 %ID/g
2/60 min activity ratio Brain [1]: 18.3
%ID/g Brain ([1]; 10 min PI): 2.6 ± 0.5 %ID/g
%ID/g Brain ([1]; 30 min PI): 0.8 ± 0.4 %ID/g
%ID/g Brain ([1]; 60 min PI): 0.4 ± 0.2 %ID/g
%ID/g Cerebellum ([1]; 2 min PI): 8.5 ± 1.4 %ID/g
%ID/g Cerebellum ([1]; 10 min PI): 2.4 ± 0.5 %ID/g
%ID/g Cerebellum ([1]; 30 min PI): 0.8 ± 0.4 %ID/g
%ID/g Cerebellum ([1]; 60 min PI): 0.4 ± 0.2 %ID/g
%ID/g Cerebrum ([1]; 2 min PI): 7.2 ± 1.0 %ID/g
%ID/g Cerebrum ([1]; 10 min PI): 2.6 ± 0.5 %ID/g
%ID/g Cerebrum ([1]; 30 min PI): 0.8 ± 0.4 %ID/g
%ID/g Cerebrum ([1]; 60 min PI): 0.4 ± 0.2 %ID/g
%ID/g Heart ([1]; 2 min PI): 6.8 ± 0.9 %ID/g
%ID/g Heart ([1]; 10 min PI): 2.1 ± 0.3 %ID/g
%ID/g Heart ([1]; 30 min PI): 1.3 ± 0.3 %ID/g
%ID/g Heart ([1]; 60 min PI): 1.0 ± 0.1 %ID/g
%ID/g Kidneys ([1]; 2 min PI): 35.9 ± 6.2 %ID/g
%ID/g Kidneys ([1]; 10 min PI): 25.6 ± 3.0 %ID/g
%ID/g Kidneys ([1]; 30 min PI): 15.8 ± 5.0 %ID/g
%ID/g Kidneys ([1]; 60 min PI): 13.0 ± 2.6 %ID/g
%ID/g Liver ([1]; 2 min PI): 12.6 ± 2.4 %ID/g
%ID/g Liver ([1]; 10 min PI): 14.6 ± 1.0 %ID/g
%ID/g Liver ([1]; 30 min PI): 20.7 ± 1.8 %ID/g
%ID/g Liver ([1]; 60 min PI): 18.1 ± 2.2 %ID/g
%ID/g Lungs ([1]; 2 min PI): 25.1 ± 11.9 %ID/g
%ID/g Lungs ([1]; 10 min PI): 4.2 ± 1.8 %ID/g
%ID/g Lungs ([1]; 30 min PI): 3.9 ± 1.2 %ID/g
%ID/g Lungs ([1]; 60 min PI): 2.1 ± 0.7 %ID/g
%ID/g Muscle ([1]; 2 min PI): 3.0 ± 1.8 %ID/g
%ID/g Muscle ([1]; 10 min PI): 1.4 ± 0.3 %ID/g
%ID/g Muscle ([1]; 30 min PI): 0.6 ± 0.1 %ID/g
%ID/g Muscle ([1]; 60 min PI): 0.5 ± 0.1 %ID/g
%ID/g Pancreas ([1]; 2 min PI): 4.1 ± 2.2 %ID/g
%ID/g Pancreas ([1]; 10 min PI): 4.7 ± 0.7 %ID/g
%ID/g Pancreas ([1]; 30 min PI): 2.1 ± 0.8 %ID/g
%ID/g Pancreas ([1]; 60 min PI): 1.5 ± 0.6 %ID/g
%ID/g Spleen ([1]; 2 min PI): 15.7 ± 5.1 %ID/g
%ID/g Spleen ([1]; 10 min PI): 13.8 ± 12.5 %ID/g
%ID/g Spleen ([1]; 30 min PI): 3.8 ± 1.3 %ID/g
%ID/g Spleen ([1]; 60 min PI): 3.1 ± 1.7 %ID/g
Ki (PHF tau): 1.1 nM
Ki (amyloid plaques): 247 nM
% Block ± SD of tracer binding (Aβ; tracer 13 nmol/L [11C]PiB): 11 ± 0.1%
inhibition at 1 µM (Aβ; [6]): 11%
inhibition at 1 µM (Aβ; [7]): < 17%
Mean % ± SD of intact tracer, plasma ([2]; 2 min after injection, n = 3): 99 ± 1%
Mean % ± SD of intact tracer, plasma ([2]; 2 min after injection, n = 3, listed as [^18F]T807): 99%
Mean % ± SD of intact tracer, plasma ([2]; 10 min after injection, n = 3): 84 ± 5%
Mean % ± SD of intact tracer, plasma ([2]; 30 min after injection, n = 3): 60 ± 14%
Mean % ± SD of intact tracer, plasma ([2]; 30 min after injection, n = 3, listed as [^18F]T807): 60%
Mean % ± SD of intact tracer, plasma ([2]; 60 min after injection, n = 3): 45 ± 4%
Mean % ± SD of intact tracer, perfused brain ([3]; 10 min after injection, n = 3): 100 ± 0%
Mean % ± SD of intact tracer, perfused brain ([3]; 10 min after injection, n = 3, listed as [^18F]T807): ~100%
Mean % ± SD of intact tracer, perfused brain ([3]; 60 min after injection, n = 3): 99 ± 1%
Mean % ± SD of intact tracer, perfused brain ([3]; 60 min after injection, n = 3, listed as [^18F]T807): ~100%
% Block ± SD of tracer binding (tau (NFTs) [4]): 94 ± 0.0%
% Block ± SD of tracer binding (tau (NFTs) [5]): 88 ± 0.0%
inhibition at 1 µM (tau (NFTs) [5]): 88%
Compound: [18F]c1ccc(-c2ccc3c(c2)[nH]c2ccncc23)cn1 [T807, 7-[6-[^18F]fluoropyridin-3-yl]-5H-pyrido-[4,3-b]indole]
Kd (NFTs): 15 nM
fold higher binding affinity for NFTs over Aβ (NFTs): 25 fold

%ID/g Blood ([1]; 2 min PI): 1.8 ± 0.1 %ID/g
2/60 min activity ratio Blood (clearance from blood) [1]: 2.7
%ID/g Blood ([1]; 10 min PI): 2.0 ± 0.2 %ID/g
%ID/g Blood ([1]; 30 min PI): 1.5 ± 0.1 %ID/g
%ID/g Blood ([1]; 60 min PI): 0.7 ± 0.1 %ID/g
%ID/g Bone ([1]; 2 min PI): 2.6 ± 0.6 %ID/g
%ID/g Bone ([1]; 10 min PI): 4.2 ± 0.6 %ID/g
%ID/g Bone ([1]; 60 min PI): 9.2 ± 6.1 %ID/g
%ID/g Brain ([1]; 2 min PI): 4.9 ± 0.5 %ID/g
2/60 min activity ratio Brain [1]: 18.2
%ID/g Brain ([1]; 10 min PI): 0.9 ± 0.3 %ID/g
%ID/g Brain ([1]; 30 min PI): 0.4 ± 0.0 %ID/g
%ID/g Brain ([1]; 60 min PI): 0.3 ± 0.0 %ID/g
%ID/g Cerebellum ([1]; 2 min PI): 5.2 ± 0.5 %ID/g
%ID/g Cerebellum ([1]; 10 min PI): 1.0 ± 0.6 %ID/g
%ID/g Cerebellum ([1]; 30 min PI): 0.6 ± 0.1 %ID/g
%ID/g Cerebellum ([1]; 60 min PI): 0.5 ± 0.2 %ID/g
%ID/g Cerebrum ([1]; 2 min PI): 4.9 ± 0.5 %ID/g
%ID/g Cerebrum ([1]; 10 min PI): 1.0 ± 0.1 %ID/g
%ID/g Cerebrum ([1]; 30 min PI): 0.4 ± 0.0 %ID/g
%ID/g Cerebrum ([1]; 60 min PI): 0.2 ± 0.0 %ID/g
%ID/g Heart ([1]; 2 min PI): 3.2 ± 0.4 %ID/g
%ID/g Heart ([1]; 10 min PI): 2.3 ± 0.3 %ID/g
%ID/g Heart ([1]; 30 min PI): 1.7 ± 0.0 %ID/g
%ID/g Heart ([1]; 60 min PI): 0.8 ± 0.1 %ID/g
%ID/g Kidneys ([1]; 2 min PI): 26.3 ± 1.7 %ID/g
%ID/g Kidneys ([1]; 10 min PI): 12.7 ± 1.7 %ID/g
%ID/g Kidneys ([1]; 30 min PI): 9.2 ± 2.3 %ID/g
%ID/g Kidneys ([1]; 60 min PI): 3.6 ± 1.7 %ID/g
%ID/g Liver ([1]; 2 min PI): 11.8 ± 2.4 %ID/g
%ID/g Liver ([1]; 10 min PI): 15.1 ± 1.6 %ID/g
%ID/g Liver ([1]; 30 min PI): 8.3 ± 1.2 %ID/g
%ID/g Liver ([1]; 60 min PI): 4.2 ± 0.7 %ID/g
%ID/g Lungs ([1]; 2 min PI): 4.8 ± 0.6 %ID/g
%ID/g Lungs ([1]; 10 min PI): 3.0 ± 0.3 %ID/g
%ID/g Lungs ([1]; 30 min PI): 1.8 ± 0.2 %ID/g
%ID/g Lungs ([1]; 60 min PI): 0.9 ± 0.2 %ID/g
%ID/g Muscle ([1]; 2 min PI): 1.5 ± 0.5 %ID/g
%ID/g Muscle ([1]; 10 min PI): 1.0 ± 0.2 %ID/g
%ID/g Muscle ([1]; 30 min PI): 0.8 ± 0.1 %ID/g
%ID/g Muscle ([1]; 60 min PI): 3.5 ± 5.5 %ID/g
%ID/g Pancreas ([1]; 2 min PI): 7.3 ± 2.4 %ID/g
%ID/g Pancreas ([1]; 10 min PI): 4.0 ± 2.0 %ID/g
%ID/g Pancreas ([1]; 30 min PI): 2.2 ± 0.5 %ID/g
%ID/g Pancreas ([1]; 60 min PI): 1.2 ± 0.3 %ID/g
%ID/g Spleen ([1]; 2 min PI): 16.6 ± 6.7 %ID/g
%ID/g Spleen ([1]; 10 min PI): 4.9 ± 0.6 %ID/g
%ID/g Spleen ([1]; 30 min PI): 2.4 ± 0.4 %ID/g
%ID/g Spleen ([1]; 60 min PI): 1.3 ± 0.3 %ID/g
Ki (PHF tau): 9.4 nM
Ki (amyloid plaques): > 4400 nM
% Block ± SD of tracer binding (Aβ; tracer 66 nmol/L [11C]PiB): 17 ± 0.0%
inhibition at 1 µM (Aβ; [6]): 17%
inhibition at 1 µM (Aβ; [7]): < 17%
Mean % ± SD of intact tracer, plasma ([2]; 2 min after injection, n = 3): 65 ± 8%
Mean % ± SD of intact tracer, plasma ([2]; 2 min after injection, n = 3, listed as [^18F]T808): 65%
Mean % ± SD of intact tracer, plasma ([2]; 10 min after injection, n = 3): 34 ± 3%
Mean % ± SD of intact tracer, plasma ([2]; 30 min after injection, n = 3): 29 ± 3%
Mean % ± SD of intact tracer, plasma ([2]; 30 min after injection, n = 3, listed as [^18F]T808): 29%
Mean % ± SD of intact tracer, plasma ([2]; 60 min after injection, n = 3): 26 ± 12%
Mean % ± SD of intact tracer, perfused brain ([3]; 10 min after injection, n = 3): 88 ± 2%
Mean % ± SD of intact tracer, perfused brain ([3]; 10 min after injection, n = 3, listed as [^18F]T808): 88%
Mean % ± SD of intact tracer, perfused brain ([3]; 60 min after injection, n = 3): 34 ± 10%
Mean % ± SD of intact tracer, perfused brain ([3]; 60 min after injection, n = 3, listed as [^18F]T808): 34%
% Block ± SD of tracer binding (tau (NFTs) [4]): 89 ± 0.0%
% Block ± SD of tracer binding (tau (NFTs) [5]): 90 ± 10^b %
inhibition at 1 µM (tau (NFTs) [5]): 90%
Compound: FCCC1CCN(c2ccn3c(n2)nc2ccccc23)CC1 [T808, 2-[4-(2-fluoroethyl)piperidin-1-yl]pyrimido[1,2-a]benzimidazole]
Kd (NFTs): 22 nM
fold higher binding affinity for NFTs over Aβ (NFTs): 27 fold
